Data: ChEMBL document CHEMBL1629431, “Synthesis and antitumor activity of some 2, 3-disubstituted quinazolin-4(3H)-ones and 4, 6- disubstituted- 1, 2, 3, 4-tetrahydroquinazolin-2H-ones” (2010)

Assays:
Assay type in all cases: functional
CCRF-CEM = assay: Growth inhibition of human CCRF-CEM cells at 10 uM after 48 hrs by coulter counter method; conditions: read-out: GI
Procedure, shortened: (§1)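 Single high-dose NCI 60-cell-line panel screen across nine tumor subpanels. Test solutions (0.2 mL) were added in duplicate to wells holding 1.8 mL of culture at 6 × 10⁴ cells/mL. Controls got PBS and DMSO at identical dilutions. Incubation was 48 h at 37 °C in humidified 5% CO₂. Cells were diluted 10-fold in saline, Coulter-counted and dilution-corrected. Results were expressed as percent growth inhibition versus control.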

HL-60(TB) = assay: Growth inhibition of human HL-60(TB) cells at 10 uM after 48 hrs by coulter counter method; conditions: HL-60, 48 h, read-out: GI
Procedure, shortened: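 Part of the NCI 60-cell-line single-high-dose panel. Cells were seeded at 6 × 10⁴ cells/mL with test solution in duplicate wells, alongside PBS/DMSO controls at identical dilutions. Plates were held 48 h at 37 °C in a humidified 5% CO₂ incubator. Cells were then diluted 10-fold in saline and counted by Coulter counter, with counts corrected for dilution. Results are percent growth of treated cells, reported as GI %.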

K562 = assay: Growth inhibition of human K562 cells at 10 uM after 48 hrs by coulter counter method; conditions: K562, 48 h, read-out: GI; procedure, shortened: as §1
MOLT-4 = assay: Growth inhibition of human MOLT4 cells at 10 uM after 48 hrs by coulter counter method; conditions: MOLT-4, 48 h, read-out: GI; procedure, shortened: as §1
SR = assay: Growth inhibition of human SR cells at 10 uM after 48 hrs by coulter counter method; conditions: read-out: GI; procedure, shortened: as §1
A549 = assay: Growth inhibition of human A549 cells at 10 uM after 48 hrs by coulter counter method; conditions: A549, 48 h, read-out: GI; procedure, shortened: as §1
HOP-92 = assay: Growth inhibition of human HOP92 cells at 10 uM after 48 hrs by coulter counter method; conditions: HOP-92, 48 h, read-out: GI; procedure, shortened: as §1
NCI-H226 = assay: Growth inhibition of human NCI-H226 cells at 10 uM after 48 hrs by coulter counter method; conditions: NCI-H226, 48 h, read-out: GI; procedure, shortened: as §1
NCI-H23 = assay: Growth inhibition of human NCI-H23 cells at 10 uM after 48 hrs by coulter counter method; conditions: NCI-H23, 48 h, read-out: GI; procedure, shortened: as §1
NCI-H522 = assay: Growth inhibition of human NCI-H522 cells at 10 uM after 48 hrs by coulter counter method; conditions: NCI-H522, 48 h, read-out: GI; procedure, shortened: as §1
COLO 205 = assay: Growth inhibition of human COLO205 cells at 10 uM after 48 hrs by coulter counter method; conditions: COLO 205, 48 h, read-out: GI; procedure, shortened: as §1
HCT-116 = assay: Growth inhibition of human HCT116 cells at 10 uM after 48 hrs by coulter counter method; conditions: HCT-116, 48 h, read-out: GI; procedure, shortened: as §1
KM12 = assay: Growth inhibition of human KM12 cells at 10 uM after 48 hrs by coulter counter method; conditions: KM12, 48 h, read-out: GI; procedure, shortened: as §1
SF-268 = assay: Growth inhibition of human SF268 cells at 10 uM after 48 hrs by coulter counter method; conditions: SF-268, 48 h, read-out: GI; procedure, shortened: as §1
SF-539 = assay: Growth inhibition of human SF539 cells at 10 uM after 48 hrs by coulter counter method; conditions: SF-539, 48 h, read-out: GI; procedure, shortened: as §1
SNB-75 = assay: Growth inhibition of human SNB75 cells at 10 uM after 48 hrs by coulter counter method; conditions: SNB-75, 48 h, read-out: GI; procedure, shortened: as §1
U-251 = assay: Growth inhibition of human U251 cells at 10 uM after 48 hrs by coulter counter method; conditions: U-251, 48 h, read-out: GI; procedure, shortened: as §1
M14 = assay: Growth inhibition of human M14 cells at 10 uM after 48 hrs by coulter counter method; conditions: M14, 48 h, read-out: GI; procedure, shortened: as §1
SK-MEL-2 = assay: Growth inhibition of human SK-MEL-2 cells at 10 uM after 48 hrs by coulter counter method; conditions: SK-MEL-2, 48 h, read-out: GI; procedure, shortened: as §1
SK-MEL-28 = assay: Growth inhibition of human SK-MEL-28 cells at 10 uM after 48 hrs by coulter counter method; conditions: SK-MEL-28, 48 h, read-out: GI; procedure, shortened: as §1
UACC-62 = assay: Growth inhibition of human UACC62 cells at 10 uM after 48 hrs by coulter counter method; conditions: UACC-62, 48 h, read-out: GI; procedure, shortened: as §1
IGROV-1 = assay: Growth inhibition of human IGROV1 cells at 10 uM after 48 hrs by coulter counter method; conditions: IGROV-1, 48 h, read-out: GI; procedure, shortened: as §1
OVCAR-4 = assay: Growth inhibition of human OVCAR4 cells at 10 uM after 48 hrs by coulter counter method; conditions: OVCAR-4, 48 h, read-out: GI; procedure, shortened: as §1
SK-OV-3 = assay: Growth inhibition of human SKOV3 cells at 10 uM after 48 hrs by coulter counter method; conditions: SK-OV-3, 48 h, read-out: GI; procedure, shortened: as §1
786-0 = assay: Growth inhibition of human 786-0 cells at 10 uM after 48 hrs by coulter counter method; conditions: 786-0, 48 h, read-out: GI; procedure, shortened: as §1
CAKI-1 = assay: Growth inhibition of human Caki1 cells at 10 uM after 48 hrs by coulter counter method; conditions: CAKI-1, 48 h, read-out: GI; procedure, shortened: as §1
SN12C = assay: Growth inhibition of human SN12C cells at 10 uM after 48 hrs by coulter counter method; conditions: read-out: GI; procedure, shortened: as §1
UO-31 = assay: Growth inhibition of human UO31 cells at 10 uM after 48 hrs by coulter counter method; conditions: UO-31, 48 h, read-out: GI; procedure, shortened: as §1
MCF7 = assay: Growth inhibition of human MCF7 cells at 10 uM after 48 hrs by coulter counter method; conditions: MCF7, 48 h, read-out: GI; procedure, shortened: as §1
MDA-MB-231 = assay: Growth inhibition of human MDA-MB-231 cells at 10 uM after 48 hrs by coulter counter method; conditions: MDA-MB-231, 48 h, read-out: GI; procedure, shortened: as §1
[1] = Growth inhibition of human Hs 578T cells at 10 uM after 48 hrs by coulter counter method; conditions: read-out: GI; procedure, shortened: as §1
T47D = assay: Growth inhibition of human T47D cells at 10 uM after 48 hrs by coulter counter method; conditions: read-out: GI; procedure, shortened: as §1
MDA-MB-468 = assay: Growth inhibition of human MDA-MB-468 cells at 10 uM after 48 hrs by coulter counter method; conditions: MDA-MB-468, 48 h, read-out: GI; procedure, shortened: as §1
PC-3 = assay: Growth inhibition of human PC3 cells at 10 uM after 48 hrs by coulter counter method; conditions: PC-3, 48 h, read-out: GI; procedure, shortened: as §1

SMILES | inhibition of growth at 10 µM (CCRF-CEM) [%] | inhibition of growth at 10 µM (HL-60(TB)) [%] | inhibition of growth at 10 µM (MOLT-4) [%] | inhibition of growth at 10 µM (SR) [%] | inhibition of growth at 10 µM (NCI-H226) [%] | inhibition of growth at 10 µM (NCI-H23) [%] | inhibition of growth at 10 µM (NCI-H522) [%] | inhibition of growth at 10 µM (COLO 205) [%] | inhibition of growth at 10 µM (HCT-116) [%] | inhibition of growth at 10 µM (KM12) [%] | inhibition of growth at 10 µM (SF-268) [%] | inhibition of growth at 10 µM (SF-539) [%] | inhibition of growth at 10 µM (SNB-75) [%] | inhibition of growth at 10 µM (U-251) [%] | inhibition of growth at 10 µM (M14) [%] | inhibition of growth at 10 µM (SK-MEL-2) [%] | inhibition of growth at 10 µM (SK-MEL-28) [%] | inhibition of growth at 10 µM (UACC-62) [%] | inhibition of growth at 10 µM (IGROV-1) [%] | inhibition of growth at 10 µM (OVCAR-4) [%] | also measured
O=C(CSc1nc2ccccc2c(=O)n1-c1ccc(Cl)cc1)c1ccc(Cl)cc1 | 30 | 30 | 30 | 30 | 30 | 30 | 52.6 | 30 | 30 | 30 | 30 | 30 | 30 | 30 | 30 | 30 | 30 | 30 | 43.7 | 30 | inhibition of growth at 10 µM (K562): 30%; inhibition of growth at 10 µM (A549): 30%; inhibition of growth at 10 µM (HOP-92): 30%; inhibition of growth at 10 µM (SK-OV-3): 30%; inhibition of growth at 10 µM (786-0): 30%; inhibition of growth at 10 µM (CAKI-1): 30%; inhibition of growth at 10 µM (SN12C): 30%; inhibition of growth at 10 µM (UO-31): 30%; inhibition of growth at 10 µM (MCF7): 30%; inhibition of growth at 10 µM (MDA-MB-231): 30%; inhibition of growth at 10 µM [1]: 30%; inhibition of growth at 10 µM (T47D): 30%; inhibition of growth at 10 µM (MDA-MB-468): 30%
COc1ccc(-n2c(SCC(=O)c3ccc(Cl)cc3)nc3ccccc3c2=O)cc1 | 30 | 33.3 | 30 | 30 | 75.6 | 41.1 | 23 | 53.1 | 54.6 | 41.8 | 49 | 68.6 | 47.4 | 31.6 | 30 | 30 | 30 | 76.7 | 45.7 | 32.1 | inhibition of growth at 10 µM (SK-OV-3): 31.9%; inhibition of growth at 10 µM (786-0): 31.1%; inhibition of growth at 10 µM (SN12C): 32.5%; inhibition of growth at 10 µM (UO-31): 30%; inhibition of growth at 10 µM (PC-3): 55.3%; inhibition of growth at 10 µM (MCF7): 34.3%; inhibition of growth at 10 µM (MDA-MB-231): 33.3%; inhibition of growth at 10 µM [1]: 80.6%; inhibition of growth at 10 µM (T47D): 30%; inhibition of growth at 10 µM (MDA-MB-468): 41.4%
CCn1c(SCC(=O)c2ccc(OC)cc2)nc2ccccc2c1=O | 30 | 30 | 30 | 30 | 30 | 30 | < 30 | 30 | 30 | 30 | 30 | 30 | 30 | 30 | 30 | 30 | 30 | 30 | 30 | 30 | inhibition of growth at 10 µM (A549): 30%; inhibition of growth at 10 µM (HOP-92): 30%; inhibition of growth at 10 µM (SK-OV-3): 30%; inhibition of growth at 10 µM (786-0): 30%; inhibition of growth at 10 µM (CAKI-1): 30%; inhibition of growth at 10 µM (SN12C): 30%; inhibition of growth at 10 µM (UO-31): 31.6%; inhibition of growth at 10 µM (PC-3): 30%; inhibition of growth at 10 µM (MCF7): 30%; inhibition of growth at 10 µM (MDA-MB-231): 30%; inhibition of growth at 10 µM [1]: 30%; inhibition of growth at 10 µM (T47D): 30%; inhibition of growth at 10 µM (MDA-MB-468): 30%
COc1ccc(-c2nnc(Nc3nc4ccccc4c(=O)n3-c3ccccc3)s2)cc1 | 30 | 30 | 30 | 30 | 30 | 30 | 30 | 58.9 | 30 | 30 | 30 | 30 | 30 | 30 | 30 | 30 | 30 | 30 | 30 | 30 | inhibition of growth at 10 µM (K562): 30%; inhibition of growth at 10 µM (A549): 30%; inhibition of growth at 10 µM (HOP-92): 30%; inhibition of growth at 10 µM (SK-OV-3): 30%; inhibition of growth at 10 µM (786-0): 30%; inhibition of growth at 10 µM (CAKI-1): 30%; inhibition of growth at 10 µM (SN12C): 30%; inhibition of growth at 10 µM (UO-31): 30%; inhibition of growth at 10 µM (PC-3): 30%; inhibition of growth at 10 µM (MCF7): 30%; inhibition of growth at 10 µM (MDA-MB-231): 30%; inhibition of growth at 10 µM [1]: 30%; inhibition of growth at 10 µM (T47D): 30%; inhibition of growth at 10 µM (MDA-MB-468): 30%
